Holding throughout (type): functional
The subject of assay [1] is Escherichia coli. In words: Bactericidal activity against Escherichia coli ATCC 25922 preincubated 16 to 20 hrs followed by subculturing and measured after over night. In a few lines:
(§1)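 MBC by CLSI broth microdilution on the same strain panel: S. aureus ATCC 43300, ATCC 29213, clinical isolates AD3 and 144, E. coli ATCC 25922; ATCC 43300 served as QC strain.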

Assay [2] has as its system Staphylococcus aureus. In words: Antibacterial activity against methicillin-resistant Staphylococcus aureus ATCC 43300 after 24 hrs by CLSI based broth micro dilution method. In a few lines: (§2)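 Broth microdilution run per CLSI. MRSA ATCC 43300 served as the QC strain, with the CLSI QC range as reference. S. aureus AD3 and 144 are clinical isolates from Guangdong Province. Pleuromutilin and tiamulin were run as reference drugs.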

Assay [3] in a line: Ratio of MBC for bactericidal activity against methicillin-resistant Staphylococcus aureus ATCC 43300 to MIC for antibacterial activity against methicillin-resistant Staphylococcus aureus ATCC 4330.
In assay [4] the test system is Escherichia coli. In words: Antibacterial activity against Escherichia coli ATCC 25922 after 24 hrs by CLSI based broth micro dilution method. The method in brief:
(§3)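 CLSI broth microdilution MIC against S. aureus ATCC 43300 (MRSA), ATCC 29213, clinical isolates AD3 and 144 (Guangdong Province), and E. coli ATCC 25922; ATCC 43300 served as QC strain, with the CLSI quality control range as reference.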

Assay [5] has as its system Staphylococcus aureus. In words: Antibacterial activity against Staphylococcus aureus ATCC 29213 after 24 hrs by CLSI based broth micro dilution method. The method in brief:
as §2

Assay [6] relates to Staphylococcus aureus. In words: Bactericidal activity against Staphylococcus aureus AD3 preincubated 16 to 20 hrs followed by subculturing and measured after over night. The method in brief: as §1
For assay [7], the system named is Staphylococcus aureus. In words: Bactericidal activity against Staphylococcus aureus ATCC 29213 preincubated 16 to 20 hrs followed by subculturing and measured after over night. The method in brief:
as §1

Assay [8] relates to Staphylococcus aureus. Description: Bactericidal activity against methicillin-resistant Staphylococcus aureus ATCC 43300 preincubated 16 to 20 hrs followed by subculturing and measured after over night. In a few lines:
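MBC determined by the CLSI broth microdilution method against MRSA ATCC 43300, with ATCC 43300 also serving as the QC strain. Pleuromutilin and tiamulin were reference drugs.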

For assay [9], the system named is Staphylococcus aureus. In words: Antibacterial activity against Staphylococcus aureus 144 after 24 hrs by CLSI based broth micro dilution method. In a few lines:
as §2

For assay [10], the system named is Staphylococcus aureus. Description: Antibacterial activity against Staphylococcus aureus AD3 after 24 hrs by CLSI based broth micro dilution method. The method in brief:
as §3

The test system of assay [11] is Staphylococcus aureus. Description: Bactericidal activity against Staphylococcus aureus 144 preincubated 16 to 20 hrs followed by subculturing and measured after over night. The method in brief:
as §1

Converted amounts (≈) assume the structure as drawn.

Data on 6 molecules can be found in ChEMBL document CHEMBL4765405, “Design, synthesis and biological activities of novel pleuromutilin derivatives with a substituted triazole moiety as potent antibacterial agents” (Eur J Med Chem, 2020).

Broadly, the MBC is the lowest tested concentration that kills the bacteria rather than only halting them. Read a low MBC as more potent killing. The term MIC denotes the smallest concentration in the dilution series that meets the test's criterion for growth inhibition.

Turning to `C=C[C@]1(C)C[C@@H](OC(=O)CSc2ccccc2NC(=O)Cn2cc(CN3CCN(c4cccc(O)c4)CC3)nn2)[C@]2(C)[C@H](C)CC[C@]3(CCC(=O)[C@H]32)[C@@H](C)[C@@H]1O`, the MBC against Escherichia coli [1] was over 32 µg/mL; against Staphylococcus aureus [6], 0.5 µg/mL (≈ 0.637 µM); in the assay on Staphylococcus aureus [7], 0.5 µg/mL (≈ 0.637 µM); against Staphylococcus aureus [8], 0.5 µg/mL (≈ 0.637 µM); in the assay on Staphylococcus aureus [11], 1 µg/mL (≈ 1.27 µM). Besides, the minimal inhibitory concentration (MIC) is 0.25 µg/mL (≈ 0.318 µM) against Staphylococcus aureus [2]; over 32 µg/mL against Escherichia coli [4]; 0.25 µg/mL (≈ 0.318 µM) in the assay with Staphylococcus aureus [5]; 0.5 µg/mL (≈ 0.637 µM) against Staphylococcus aureus [9]; 0.25 µg/mL (≈ 0.318 µM) in the assay on Staphylococcus aureus [10]. Moreover, the Ratio in assay [3] came to 1.
As to `C=C[C@]1(C)C[C@@H](OC(=O)CSc2ccccc2NC(=O)Cn2cc(CN3CCN(c4ccccc4[N+](=O)[O-])CC3)nn2)[C@]2(C)[C@H](C)CC[C@]3(CCC(=O)[C@H]32)[C@@H](C)[C@@H]1O`, the minimum bactericidal concentration (MBC) against Escherichia coli [1] is over 32 µg/mL; in the assay on Staphylococcus aureus [6], 1 µg/mL (≈ 1.23 µM); against Staphylococcus aureus [7] it was 0.25 µg/mL (≈ 0.307 µM); against Staphylococcus aureus [8], 1 µg/mL (≈ 1.23 µM); against Staphylococcus aureus [11] it was 2 µg/mL (≈ 2.46 µM). Also, the minimum inhibitory concentration (MIC) against Staphylococcus aureus [2] is 0.5 µg/mL (≈ 0.614 µM); with Escherichia coli [4], over 32 µg/mL; in the assay with Staphylococcus aureus [5] it was 0.25 µg/mL (≈ 0.307 µM); with Staphylococcus aureus [9], 0.5 µg/mL (≈ 0.614 µM); against Staphylococcus aureus [10], 0.5 µg/mL (≈ 0.614 µM). Also, the Ratio in [3] came to 1.
Regarding `C=C[C@]1(C)C[C@@H](OC(=O)CSc2ccccc2NC(=O)Cn2cc(CN3CCOCC3)nn2)[C@]2(C)[C@H](C)CC[C@]3(CCC(=O)[C@H]32)[C@@H](C)[C@@H]1O`, the MBC against Escherichia coli [1] was over 32 µg/mL; with Staphylococcus aureus [6] it was 2 µg/mL (≈ 2.88 µM); against Staphylococcus aureus [7], 0.5 µg/mL (≈ 0.721 µM); with Staphylococcus aureus [8] it was 1 µg/mL (≈ 1.44 µM); in the assay with Staphylococcus aureus [11], 1 µg/mL (≈ 1.44 µM). Moreover, the MIC in the assay on Staphylococcus aureus [2] is 0.5 µg/mL (≈ 0.721 µM); in the assay with Escherichia coli [4], over 32 µg/mL; in the assay on Staphylococcus aureus [5] it was 0.5 µg/mL (≈ 0.721 µM); in the assay with Staphylococcus aureus [9], 1 µg/mL (≈ 1.44 µM); in the assay with Staphylococcus aureus [10], 1 µg/mL (≈ 1.44 µM). Besides, in assay [3], the Ratio came out at 1.
For the molecule `C=C[C@]1(C)C[C@@H](OC(=O)CSc2ccccc2NC(=O)Cn2cc(CN3CCN(c4ccccc4Cl)CC3)nn2)[C@]2(C)[C@H](C)CC[C@]3(CCC(=O)[C@H]32)[C@@H](C)[C@@H]1O`, the MBC is over 32 µg/mL against Escherichia coli [1]; 2 µg/mL (≈ 2.49 µM) against Staphylococcus aureus [6]; 2 µg/mL (≈ 2.49 µM) with Staphylococcus aureus [7]; 2 µg/mL (≈ 2.49 µM) in the assay on Staphylococcus aureus [8]; 4 µg/mL (≈ 4.98 µM) in the assay on Staphylococcus aureus [11]. For the same molecule, the minimum inhibitory concentration (MIC) with Staphylococcus aureus [2] was 1 µg/mL (≈ 1.24 µM); with Escherichia coli [4] it was over 32 µg/mL; in the assay on Staphylococcus aureus [5] it was 1 µg/mL (≈ 1.24 µM); with Staphylococcus aureus [9], 2 µg/mL (≈ 2.49 µM); against Staphylococcus aureus [10] it was 2 µg/mL (≈ 2.49 µM). In addition, in [3], the Ratio turned out to be 1.
Consider `C=C[C@]1(C)C[C@@H](OC(=O)CSc2ccccc2NC(=O)Cn2cc(CN3CCN(c4ccc(O)cc4)CC3)nn2)[C@]2(C)[C@H](C)CC[C@]3(CCC(=O)[C@H]32)[C@@H](C)[C@@H]1O`, for which the MBC is over 32 µg/mL against Escherichia coli [1]; 4 µg/mL (≈ 5.1 µM) against Staphylococcus aureus [6]; 4 µg/mL (≈ 5.1 µM) against Staphylococcus aureus [7]; 4 µg/mL (≈ 5.1 µM) against Staphylococcus aureus [8]; 8 µg/mL (≈ 10.2 µM) with Staphylococcus aureus [11]. Moreover, the MIC with Staphylococcus aureus [2] was 2 µg/mL (≈ 2.55 µM); in the assay with Escherichia coli [4] it was over 32 µg/mL; with Staphylococcus aureus [5], 2 µg/mL (≈ 2.55 µM); with Staphylococcus aureus [9], 2 µg/mL (≈ 2.55 µM); in the assay with Staphylococcus aureus [10], 2 µg/mL (≈ 2.55 µM). Moreover, the Ratio in assay [3] is listed as 1.
As to `C=C[C@]1(C)C[C@@H](OC(=O)CO)[C@]2(C)[C@H](C)CC[C@]3(CCC(=O)[C@H]32)[C@@H](C)[C@@H]1O` [PLEUROMULIN], the minimum inhibitory concentration (MIC) stood at 2 µg/mL (≈ 5.28 µM) in the assay on Staphylococcus aureus [2], 1 µg/mL (≈ 2.64 µM) in the assay on Staphylococcus aureus [5], 2 µg/mL (≈ 5.28 µM) against Staphylococcus aureus [9] and 2 µg/mL (≈ 5.28 µM) in the assay on Staphylococcus aureus [10]. In addition, the MBC came to 4 µg/mL (≈ 10.6 µM) in the assay with Staphylococcus aureus [6], 2 µg/mL (≈ 5.28 µM) with Staphylococcus aureus [7], 4 µg/mL (≈ 10.6 µM) against Staphylococcus aureus [8] and 4 µg/mL (≈ 10.6 µM) against Staphylococcus aureus [11].
